The values that follow come from ChEMBL document CHEMBL1789904, “Imaging of Plasmodium liver stages to drive next-generation antimalarial drug discovery” (Science, 2011).

The assay relates to Plasmodium yoelii. As to the kind of experiment: NOVARTIS: Antimalarial liver stage activity measured as reduction in Plasmodium yoelii schizont area in HepG2-A16-CD81 cells by immuno-fluorescence, and median schizont size at 10uM compound concentration. Format: functional, organism-based. To be noted: for IC50: Plasmodium yoelii, HepG2-A16-CD81. The method, boiled down: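 Host and parasite nuclei stained with Hoechst 33342, parasites with αPyHSP70 antibody; 25 images per well by high-content imaging; median parasite (schizont) area measured by automated image analysis, ~50 schizonts per experiment, two or more independent experiments.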

One may read the IC50 as the midpoint of a concentration-inhibition curve. A lower IC50 goes with greater potency. For the compound `CCc1c(C)c(C#N)c2nc3ccccc3n2c1NCc1ccccc1`, the Schizont size is recorded as 126.09 um and the IC50 was over 9600 nM.

For the compound `CC(=O)N(C)C1=C(N2CCCC2)C(=O)c2ccccc2C1=O`, the Schizont size is 123.79 um and the IC50 worked out at 4950 nM.

`Oc1cccc(Nc2nc(NCC3CCCO3)c3ccccc3n2)c1` (configuration not stated) showed a Schizont size of 74.32 um and an IC50 of 1040 nM.

Turning to `Cn1ncnc2c(=O)n(C)c(=O)nc1-2`, the Schizont size was 12.53 um and the 50% inhibitory concentration (IC50) came to 103 nM.

`CSc1nnc(-c2cccc([N+](=O)[O-])c2)n1Cc1ccccc1` showed a Schizont size of 97.38 um and an IC50 of 2510 nM.

`c1ccc(CNc2nc(Nc3ccccc3)nc3ccccc23)cc1` registered a Schizont size of 29.85 um and an IC50 of 153 nM.

`Cc1cccc(N2C(N)=NC(N)=NC2(C)C)c1.Cl` showed a Schizont size of 38.51 um and an IC50 of 4.25 nM.

`CCCCCC[P+](N(CCC)CCC)(N(CCC)CCC)N(CCC)CCC` had a Schizont size of 30.27 um and an IC50 of 49.1 nM.

Consider `CC(=O)Nc1ccc(-c2nc(-c3ccc(Oc4ccc(-c5[nH]c(-c6ccc(NC(C)=O)cc6)nc5-c5ccccc5)cc4)cc3)c(-c3ccccc3)[nH]2)cc1`, for which the Schizont size was determined as 112.31 um and the IC50 was over 3730 nM.

On to `Cc1ccc(NC(=O)C2C3C=CC4(O3)C2C(=O)N(CCCN2CCOCC2)C4C(=O)NC2CCCC(C)C2C)cc1Cl.Cl` (configuration not stated), for which the Schizont size worked out at 196.54 um and the IC50 is over 10000 nM.

For the compound `C1CCC(NP2(NC3CCCCC3)=NP(NC3CCCCC3)(NC3CCCCC3)=NP(NC3CCCCC3)(NC3CCCCC3)=N2)CC1`, the Schizont size came to 33.82 um and the IC50 turned out to be 18.6 nM.

The compound `O=C(c1ccc([N+](=O)[O-])cc1)c1ccc(Cl)c(Cl)c1` registered a Schizont size of 109.39 um and an IC50 of 1640 nM.

The compound `CCCCC(=O)NC(c1cccc([N+](=O)[O-])c1)c1ccc2cccnc2c1O` (configuration not stated) gave a Schizont size of 23.69 um and an IC50 of 449 nM.

In turn, `O=C1C2=C(Nc3ccccc3SC2c2ccc(OCc3ccccc3)cc2)c2ccccc21` (configuration not stated) gave a Schizont size of 23.17 um and a concentration for half-maximal inhibition (IC50) of 58 nM.

For the compound `COc1cccc(NC(=O)Cn2c(C)c(C#N)c3ccccc32)c1`, the Schizont size amounted to 134.12 um and the IC50 was over 9960 nM.

Compound `CCCCn1c(NN=C2C(=O)Nc3ccccc32)nc2c1c(=O)[nH]c(=O)n2C` showed a Schizont size of 172.53 um and an IC50 of over 10000 nM.

Consider `CCN(c1ccccc1)S(=O)(=O)c1ccc(F)c(C(=O)Nc2c(C)cccc2C)c1`, for which the Schizont size worked out at 234.32 um and the 50% inhibitory concentration (IC50) was over 10000 nM.

`Cc1ccc(C2Sc3ccccc3NC3=C2C(=O)c2ccccc23)cc1` (configuration not stated) gave a Schizont size of 27.03 um and an IC50 of 278 nM.

The compound `Cc1ccc(N2C(N)=NC(N)=NC2(C)C)cc1.Cl` yielded a Schizont size of 35.07 um and an IC50 of 10 nM.

Regarding `Oc1c(C(Nc2ccccn2)c2cccc(Cl)c2Cl)ccc2cccnc12` (configuration not stated), the Schizont size was 23.8 um and the IC50 worked out at 402 nM.

As to `COc1ccccc1CNC(=O)c1nn(-c2ccc(Cl)cc2)c(=O)c2ccccc12`, the IC50 was over 10000 nM.

Consider `Cc1nc2ccc(Br)cc2c(O)c1CC(C)C`, for which the Schizont size is listed as 30.79 um and the IC50 was 244 nM.

Turning to `CCCCN1C=CC=C/C1=C\c1sc2ccccc2[n+]1CC`, the Schizont size is 18.47 um and 10.9 nM corresponded to half-maximal inhibition (IC50).

`O=C(Nc1c2ccccc2nc2ccccc12)c1cc(Cl)ccc1O` returned a Schizont size of 43.52 um and an IC50 of 181 nM.

`O=C(O)c1c[nH]c2cc(N3CCCCCC3)c(F)cc2c1=O` had a Schizont size of 224.51 um and an IC50 of over 10000 nM.

`COc1ccc(C(c2ccc(N(C)C)cc2)c2ccc(N(C)C)cc2)cc1`: the Schizont size was 172.95 um and the IC50 was over 10000 nM.

As to `Cc1cc(NC(c2cccc(Br)c2)c2ccc3cccnc3c2O)no1` (configuration not stated), the Schizont size was determined as 16.28 um and the IC50 worked out at 147 nM.

As for `CCC(Sc1nnc(-c2ccc(C)cc2)c(-c2ccc(C)cc2)n1)C(=O)NCCOC` (configuration not stated), the Schizont size stood at 42.59 um and the IC50 was 303 nM.

`CC(C)c1nc(N2CCN(C(=O)Nc3ccccc3)CC2)c(C#N)c2c1COC(C)(C)C2`: the Schizont size worked out at 82.25 um and the IC50 is 1020 nM.

In turn, `CCC1CN2CCc3cc(OC)c(OC)cc3C2CC1CC1NCCc2cc(OC)c(OC)cc21.Cl` (configuration not stated) showed a Schizont size of 13.78 um and an IC50 of 80.2 nM.

For `Cc1ccc(-c2cc3nc4c(c(O)n3n2)CCCC4)cc1`, the Schizont size turned out to be 26.41 um and the IC50 was found to be 75.3 nM.

Consider `CCCCCc1ccc(OCCCC[n+]2cccc(C)c2)c(CCCCC)c1.[Cl-]`, for which the Schizont size is 23.48 um and the IC50 is 34.6 nM.

In the case of `CC(=O)N1c2ccc(C)cc2C(C)(c2ccccc2)CC1(C)C` (configuration not stated), the Schizont size is recorded as 105.42 um and the IC50 was 1250 nM.

`CCOC(=O)C1(CC)CC(C)(C(=O)C[n+]2cccc(Br)c2)OC1=O.[Br-]` (configuration not stated) yielded a Schizont size of 178.59 um and an IC50 of over 10000 nM.

Regarding `S=C(NN=Cc1ccccn1)NC1CC2CC1C1C=CCC21` (configuration not stated), the Schizont size was 27.45 um and the midpoint of inhibition, the IC50, lay at 25.6 nM.

For `O=C1CC(c2ccccc2)CC2=C1C(c1ccccc1[N+](=O)[O-])Nc1ccccc1N2` (configuration not stated), the Schizont size is 201.65 um and the IC50 is over 10000 nM.

For the compound `CCCCSCC(O)CN1CCCCC1` (configuration not stated), the Schizont size is 191.22 um and the IC50 was over 10000 nM.

On to `COc1cccc(OC)c1C(=O)Nn1c(-c2cccc(C)c2)nc2ccccc2c1=O`, for which the IC50 was over 10000 nM.

Turning to `Brc1ccc(-c2cn3c([n+]2-c2ccccc2)SCC3)cc1.[Br-]`, the Schizont size came out at 78.7 um and 828 nM corresponded to half-maximal inhibition (IC50).

In turn, `OC(CNC1CCCCC1)Cn1c2ccccc2c2ccccc21` (configuration not stated) returned a Schizont size of 143.41 um and an IC50 of 3920 nM.

For the compound `CCCC1(CCC)NC(=S)N(c2ccc(C)c(C)c2)N1`, the Schizont size was 233.59 um and the IC50 was over 10000 nM.

`CCCCN(CCCC)S(=O)(=O)c1ccc(NC(=O)c2ccco2)cc1` registered a Schizont size of 35.28 um and an IC50 of 377 nM.

Compound `O=C(Nc1ccc(-c2ccc(Cl)cc2)cc1)c1cccs1` came in with a Schizont size of 31.73 um and an IC50 of 151 nM.

In the case of `Cc1nc2ccccc2c(=O)n1-c1ccc([N+](=O)[O-])cc1`, the Schizont size was determined as 246.01 um and the IC50 was over 10000 nM.

Compound `CCC(C)(C)c1ccc(OCCOCC[n+]2ccccc2)c(C(C)(C)CC)c1.[Cl-]` yielded a Schizont size of 13.88 um and an IC50 of 96.2 nM.

Take `CCOC(=O)CN(N=O)C1=C(N2CC2)C(=O)c2ccccc2C1=O`: the Schizont size is 35.8 um and the IC50 is 480 nM.

For `Cc1ccc(Nc2cc(C)nc(NCc3ccccc3)n2)c(C)c1`, the Schizont size amounted to 89.14 um and the midpoint of inhibition, the IC50, lay at 1300 nM.

Regarding `O=c1c2c([nH]c3ccccc13)CCCC2`, the Schizont size was 39.45 um and the IC50 worked out at 500 nM.

The compound `Cl.Nc1ccc(N2CCCCCC2)cc1` displayed a Schizont size of 77.66 um and an IC50 of 1950 nM.

`Cc1ccc2[nH]c(C)c(Br)c(=O)c2c1` came in with a Schizont size of 29.96 um and an IC50 of 252 nM.

In turn, `Br.O=C(Cn1ccc(=NCc2ccccc2)cc1)c1ccc(I)cc1` showed a Schizont size of 44.99 um and an IC50 of 825 nM.

With `CCOc1ccc(NC(=O)C(C)Sc2nc3ccccc3[nH]2)cc1` (configuration not stated), the Schizont size is 194.87 um and the IC50 is over 10000 nM.

`Cc1cn2c3ccccc3n(CCN3CCCC3)c2n1`: the Schizont size was determined as 126.09 um and the IC50 amounted to 1070 nM.

`CCCC(=O)N1CCN(c2nc(Cc3ccccc3)c3c(c2C#N)CC(C)(C)OC3)CC1`: the Schizont size stood at 22.44 um and it took 348 nM to reach half-maximal inhibition (IC50).

Consider `O=C(Cc1cccs1)N1CCN(c2ccccn2)CC1`, for which the Schizont size amounted to 189.55 um and the IC50 was over 10000 nM.

With `COc1ccc(Nc2nc(NCc3ccccc3)c3ccccc3n2)cc1`, the Schizont size is listed as 29.96 um and the IC50 was 305 nM.

As to `CCOC(=O)c1cnc2ccc(OC)cc2c1Cl`, the Schizont size was 31 um and it took 410 nM to reach half-maximal inhibition (IC50).

On to `CN(C)c1cc[n+](CC(=O)Nc2ccc(Cl)cc2)cc1.[Cl-]`, for which the Schizont size amounted to 69.62 um and the IC50 stood at 584 nM.

As for `CC(C)NC(=O)c1cc(NC(=O)c2cccs2)ccc1N1CCc2ccccc2C1`, the Schizont size came to 26.93 um and the 50% inhibitory concentration (IC50) came out at 74.8 nM.

Turning to `COc1ccccc1Cc1nc2ccccc2nc1SCC(=O)Nc1cccc(C(F)(F)F)c1`, the Schizont size was 187.88 um and the IC50 is over 10000 nM.

`CCCCc1c(C)nc2c(OC)cccc2c1O` displayed a Schizont size of 42.59 um and an IC50 of 561 nM.

The compound `Cc1cc(C)nc(NC(=N)Nc2cccc(O)c2)n1` showed a Schizont size of 88.2 um and an IC50 of 152 nM.

`O=C(Nc1ccc(C(F)(F)F)cc1)c1ccc(NCCCN2CCCCCC2)c([N+](=O)[O-])c1`: the Schizont size was found to be 74.21 um and the half-inhibitory concentration (IC50) is 450 nM.

Consider `CN(C)c1oc(-c2ccc(Cl)cc2Cl)nc1[P+](c1ccccc1)(c1ccccc1)c1ccccc1.[I-]`, for which the Schizont size is 19.41 um and the IC50 was 129 nM.

`Cl.Clc1cccc(Nc2nc(NCc3ccco3)c3ccccc3n2)c1` came in with a Schizont size of 36.64 um and an IC50 of 383 nM.

`c1ccc2c(NCCc3c[nH]cn3)c3ccccc3nc2c1`: the Schizont size was found to be 110.22 um and the IC50 came to 706 nM.

For the compound `O=C(Nc1ccc(-c2nc3cc(NC(=O)c4ccc(Br)o4)ccc3[nH]2)cc1)c1ccc(Br)o1`, the Schizont size came out at 101.14 um and the midpoint of inhibition, the IC50, lay at 812 nM.
